Assay results published in ChEMBL document CHEMBL1649548, “Pharmacodynamics of SMP-601 (PTZ601) against vancomycin-resistant Enterococcus faecium and methicillin-resistant Staphylococcus aureus in neutropenic murine thigh infection models” (Antimicrob Agents Chemother, 2009).
Converted amounts (≈) assume the structure as drawn. The source made the active and inactive calls. The calls are words filed in the database; no cut-off is given here.

Columns and labels:
[1] = tested on: Enterococcus faecium; assay: Antibacterial activity against vancomycin-resistant Enterococcus faecium TL-3273 at 0.5 to 8 ug/mL by time-kill analysis in presence of 1% carrageenan; format: functional, organism-based
[2] = tested on: Enterococcus faecium; assay: Antibacterial activity against vancomycin-resistant Enterococcus faecium TL-3273 infected in ICR mouse assessed as reduction in bacterial burden at 2.5 to 640 mg/kg, sc in presence of 1% carrageenan; format: functional, organism-based
Procedure, shortened: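 Male ICR mice made neutropenic with cyclophosphamide sc (150 mg/kg day −4, 100 mg/kg day −1). Thighs inoculated with ~10^5–10^6 CFU/ml in BHIB plus 1% carrageenan, 2 h before therapy. Total 2.5–640 mg/kg sc over 24 h in 1–12 divided doses, each with cilastatin 100 mg/kg. Thighs homogenised at 24 h, CFU plated; two mice (four thighs) per group.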

[3] = Protein binding in mouse serum at 100 ug/ml by ultrafiltration method; format: ADME, cell-free; conditions: read-out: PB (converted)
[4] = Protein binding in mouse serum at 30 ug/ml by ultrafiltration method; format: ADME, cell-free; conditions: read-out: PB (converted)
[5] = Protein binding in mouse serum at 10 ug/ml by ultrafiltration method; format: ADME, cell-free; conditions: read-out: PB (converted)
[6] = tested on: Enterococcus faecium; assay: Antibacterial activity against vancomycin-resistant Enterococcus faecium TL-3273 by broth microdilution method; format: functional
Procedure, shortened: (§1)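 CLSI broth microdilution in cation-adjusted Mueller-Hinton broth; final inoculum approx. 10^5 CFU/well.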

[7] = tested on: Enterococcus faecium; assay: Antibacterial activity against vancomycin-resistant Enterococcus faecium TL-3621 by broth microdilution method; format: functional; procedure, shortened: as §1
[8] = tested on: Staphylococcus aureus; assay: Antibacterial activity against methicillin-resistant Staphylococcus aureus SP-12249 by broth microdilution method; format: functional; procedure, shortened: as §1
[9] = tested on: Staphylococcus aureus; assay: Antibacterial activity against methicillin-resistant Staphylococcus aureus TL-3677 by broth microdilution method; format: functional; procedure, shortened: as §1
[10] = fT>MIC required for bacteriostatic effect in vancomycin-resistant Enterococcus faecium TL-3273-infected mouse; format: functional
Procedure, shortened: (§2)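 Neutropenic ICR mice (cyclophosphamide), thighs inoculated with ~10^5–10^6 CFU/ml in BHIB with 1% carrageenan 2 h before therapy. Total 2.5–640 mg/kg sc over 24 h in 1–12 doses, with cilastatin 100 mg/kg.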

[11] = fT>MIC required for inducing 1-log killing effect in vancomycin-resistant Enterococcus faecium TL-3273-infected mouse; format: functional; procedure, shortened: as §2
[12] = fT>MIC required for inducing 2-log killing effect in vancomycin-resistant Enterococcus faecium TL-3273-infected mouse; format: functional; procedure, shortened: as §2
[13] = fT>MIC required for bacteriostatic effect in vancomycin-resistant Enterococcus faecium TL-3621-infected mouse; format: functional; procedure, shortened: as §2
[14] = fT>MIC required for inducing 1-log killing effect in vancomycin-resistant Enterococcus faecium TL-3621-infected mouse; format: functional; procedure, shortened: as §2
[15] = fT>MIC required for inducing 2-log killing effect in vancomycin-resistant Enterococcus faecium TL-3621-infected mouse; format: functional; procedure, shortened: as §2
[16] = fT>MIC required for bacteriostatic effect in methicillin-resistant Staphylococcus aureus SP-12249-infected mouse; format: functional
[17] = fT>MIC required for inducing 1-log killing effect in methicillin-resistant Staphylococcus aureus SP-12249-infected mouse; format: functional
[18] = fT>MIC required for inducing 2-log killing effect in methicillin-resistant Staphylococcus aureus SP-12249-infected mouse; format: functional
[19] = fT>MIC required for bacteriostatic effect in methicillin-resistant Staphylococcus aureus TL-3677-infected mouse; format: functional
[20] = fT>MIC required for inducing 1-log killing effect in methicillin-resistant Staphylococcus aureus TL-3677-infected mouse; format: functional
[21] = fT>MIC required for inducing 2-log killing effect in methicillin-resistant Staphylococcus aureus TL-3677-infected mouse; format: functional

SMILES: C[C@H]1C=C(c2csc(SC3=C(C(=O)O)N4C(=O)[C@H]([C@@H](C)O)[C@H]4[C@H]3C)n2)CN1 [RAZUPENEM]
- Activity [1]: Active
- Activity [2]: Active
- fraction unbound at 100 ug/ml [3]: 0.22
- fraction unbound at 30 ug/ml [4]: 0.24
- fraction unbound at 10 ug/ml [5]: 0.25
- MIC [6]: 2 µg/mL (≈ 4.91 µM)
- MIC [7]: 2 µg/mL (≈ 4.91 µM)
- MIC [8]: 1 µg/mL (≈ 2.45 µM)
- MIC [9]: 0.12 µg/mL (≈ 0.294 µM)
- fT>MIC [10]: 9%
- fT>MIC [11]: 12%
- fT>MIC [12]: 16%
- fT>MIC [13]: 10%
- fT>MIC [14]: 14%
- fT>MIC [15]: 19%
- fT>MIC [16]: 23%
- fT>MIC [17]: 30%
- fT>MIC [18]: 37%
- fT>MIC [19]: 23%
- fT>MIC [20]: 27%
- fT>MIC [21]: 32%
